What was measured:
Assay type in all cases: functional
NCI-H322M = test: Cytotoxicity against human NCI-H322M cells assessed as cellular growth at 10 uM after 48 hrs by SRB assay
Procedure, shortened: (§1)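 NCI-60 panel lines grown in RPMI 1640 with 5% FBS and 2 mM L-glutamine. Plated at 5000–40,000 cells/well and preincubated 24 h at 37 °C, 5% CO₂, with time-zero plates fixed in TCA. Compounds, dissolved in DMSO and diluted in medium, were applied for 48 h. Cells were TCA-fixed (10% final for adherent, 16% for suspension) and stained with 0.4% SRB in 1% acetic acid. Dye was solubilised in 10 mM Tris base and read at 515 nm; growth was expressed as a percentage of untreated control.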

PC-3 = test: Antitumor activity against human PC3 cells after 48 hrs by SRB assay; details: PC-3, 48 h
Procedure, shortened: (§2)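 NCI60 panel in RPMI 1640 with 5% FBS and 2 mM L-glutamine. Cells were plated at 5000–40,000/well by doubling time, held 24 h, then time-zero plates were TCA-fixed. Five concentrations (10-fold or half-log dilutions of DMSO stocks) were applied for 48 h at 37 °C, 5% CO2. Cells were fixed with cold TCA (10% final adherent, 16% suspension) and stained with 0.4% SRB. Bound dye was dissolved in 10 mM Tris and read at 515 nm. GI50, TGI and LC50 were calculated per line.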

MDA-MB-231 = test: Antitumor activity against human MDA-MB-231 cells after 48 hrs by SRB assay; details: MDA-MB-231, 48 h; procedure, shortened: as §2
NCI-H226 [1] = test: Antitumor activity against human NCI-H226 cells after 48 hrs by SRB assay; details: NCI-H226, 48 h; procedure, shortened: as §2
MOLT-4 = test: Cytotoxicity against human MOLT4 cells assessed as cellular growth at 10 uM after 48 hrs by SRB assay; procedure, shortened: as §1
NCI-H460 = test: Antitumor activity against human NCI-H460 cells after 48 hrs by SRB assay; details: NCI-H460, 48 h; procedure, shortened: as §2
MDA-MB-468 = test: Antitumor activity against human MDA-MB-468 cells after 48 hrs by SRB assay; details: MDA-MB-468, 48 h; procedure, shortened: as §2
OVCAR-8 = test: Antitumor activity against human OVCAR8 cells after 48 hrs by SRB assay; details: OVCAR-8, 48 h; procedure, shortened: as §2
OVCAR-5 = test: Cytotoxicity against human OVCAR5 cells assessed as cellular growth at 10 uM after 48 hrs by SRB assay; procedure, shortened: as §1
SK-MEL-2 = test: Antitumor activity against human SK-MEL-2 cells after 48 hrs by SRB assay; details: SK-MEL-2, 48 h
Procedure, shortened: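 NCI60 panel cells grown in RPMI 1640 with 5% FBS and 2 mM L-glutamine, plated at 5000–40,000 cells/well and preincubated 24 h at 37 °C, 5% CO₂. Compound was added from DMSO at five concentrations, 10-fold or 1/2 log dilutions, then incubated 48 h.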

IGROV-1 = test: Antitumor activity against human IGROV1 cells after 48 hrs by SRB assay; details: IGROV-1, 48 h; procedure, shortened: as §2
NCI-H522 = test: Antitumor activity against human NCI-H522 cells after 48 hrs by SRB assay; details: NCI-H522, 48 h; procedure, shortened: as §2
HL-60(TB) = test: Antitumor activity against human HL-60(TB) cells after 48 hrs by SRB assay; details: HL-60, 48 h
Procedure, shortened: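 NCI60 screen: cells grown in RPMI 1640 with 5% FBS and 2 mM L-glutamine, plated at 5000–40,000 cells/well by doubling time, preincubated 24 h at 37 °C with 5% CO2. Compounds were diluted from DMSO stocks and given for 48 h, at five concentrations for dose response. A time-zero plate was TCA-fixed. Cells were TCA-fixed, stained with 0.4% SRB and read at 515 nm, with growth expressed relative to untreated controls.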

CCRF-CEM [2] = test: Cytotoxicity against human CCRF-CEM cells assessed as cellular growth at 10 uM after 48 hrs by SRB assay
Procedure, shortened: (§3)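 NCI60 single-dose screen of cells in RPMI 1640 with 5% FBS and 2 mM L-glutamine, preincubated 24 h at 37 °C, 5% CO₂. Cells were then exposed 48 h to compound added from DMSO stock. TCA-fixed, stained with 0.4% SRB in 1% acetic acid, dye solubilised in 10 mM Tris base and read at 515 nm. Growth is given as percent of untreated control.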

K562 = test: Cytotoxicity against human K562 cells assessed as cellular growth at 10 uM after 48 hrs by SRB assay; procedure, shortened: as §3
786-0 = test: Cytotoxicity against human 786-0 cells assessed as cellular growth at 10 uM after 48 hrs by SRB assay; procedure, shortened: as §3
EKVX = test: Antitumor activity against human EKVX cells after 48 hrs by SRB assay; procedure, shortened: as §2
CCRF-CEM [3] = test: Antitumor activity against human CCRF-CEM cells after 48 hrs by SRB assay; procedure, shortened: as §2
NCI/ADR-RES = test: Cytotoxicity against human NCI/ADR-RES cells assessed as cellular growth at 10 uM after 48 hrs by SRB assay; procedure, shortened: as §1
NCI-H226 [4] = test: Cytotoxicity against human NCI-H226 cells assessed as cellular growth at 10 uM after 48 hrs by SRB assay; procedure, shortened: as §1
[5] = read-out: LC50 (the source's name)
[6] = read-out: pLC50 (the source's name) (converted)

`COc1ccc(/C(=C2/O[C@@H]([C@H]3COC(C)(C)O3)[C@H]3OC(C)(C)O[C@@H]23)c2cc(OC)c(OC)c(OC)c2)cc1O` was tested, and the Activity (NCI-H322M) was 34.81%, the GI50 (PC-3; read-out: GI50) was 5.11 µM and the CC50 (PC-3; [5]) was > 100 µM. The TGI (PC-3; read-out: TGI) was > 100 µM, the GI50 (PC-3; read-out: pGI50 (converted)) was 5.13 µM and the CC50 (PC-3; [6]) was > 100 µM. For the same compound, the TGI (PC-3; read-out: pTGI) was > 100 µM, the GI50 (MDA-MB-231) was 4.58 µM and the TGI (MDA-MB-231) was 30.7 µM. For the same compound, the CC50 (MDA-MB-231; [5]) was > 100 µM, the GI50 (NCI-H226 [1]; read-out: GI50) was 2.59 µM and the CC50 (NCI-H226 [1]; [5]) was > 100 µM. The TGI (NCI-H226 [1]; read-out: TGI) was > 100 µM, the GI50 (NCI-H226 [1]; read-out: pGI50 (converted)) was 25.7 µM and the CC50 (NCI-H226 [1]; [6]) was > 100 µM. The TGI (NCI-H226 [1]; read-out: pTGI (converted)) was > 100 µM, the Activity (MOLT-4) was 59.94% and the GI50 (NCI-H460; read-out: GI50) was 4.31 µM. The CC50 (NCI-H460; [5]) was > 100 µM, the TGI (NCI-H460; read-out: TGI) was > 100 µM and the GI50 (NCI-H460; read-out: pGI50 (converted)) was 4.27 µM. The CC50 (NCI-H460; [6]) was > 100 µM, the TGI (NCI-H460; read-out: pTGI) was > 100 µM and the GI50 (MDA-MB-468; read-out: GI50) was 1.45 µM. It also gave a CC50 (MDA-MB-468; [5]) of 80.6 µM, a TGI (MDA-MB-468; read-out: TGI) of 34.1 µM and a GI50 (MDA-MB-468; read-out: pGI50 (converted)) of 14.5 µM. For the same compound, the CC50 (MDA-MB-468; [6]) was > 100 µM, the TGI (MDA-MB-468; read-out: pTGI (converted)) was 33.9 µM and the GI50 (OVCAR-8; read-out: GI50) was 5.27 µM. The CC50 (OVCAR-8; [5]) was > 100 µM, the TGI (OVCAR-8; read-out: TGI) was > 100 µM and the GI50 (OVCAR-8; read-out: pGI50 (converted)) was 5.25 µM. For the same compound, the CC50 (OVCAR-8; [6]) was > 100 µM, the TGI (OVCAR-8; read-out: pTGI) was > 100 µM and the Activity (OVCAR-5) was 95.38%. The GI50 (SK-MEL-2) was 57.9 µM, the TGI (SK-MEL-2) was > 100 µM and the CC50 (SK-MEL-2; [5]) was > 100 µM. The GI50 (IGROV-1; read-out: GI50) was 3.32 µM, the CC50 (IGROV-1; [5]) was > 100 µM and the TGI (IGROV-1; read-out: TGI) was > 100 µM. For the same compound, the GI50 (IGROV-1; read-out: pGI50 (converted)) was 33.1 µM, the CC50 (IGROV-1; [6]) was > 100 µM and the TGI (IGROV-1; read-out: pTGI) was > 100 µM. The GI50 (NCI-H522) was 2.73 µM, the TGI (NCI-H522) was 9.08 µM and the CC50 (NCI-H522; [5]) was > 100 µM. For the same compound, the GI50 (HL-60(TB); read-out: GI50) was 3.39 µM, the CC50 (HL-60(TB); [5]) was > 100 µM and the TGI (HL-60(TB); read-out: TGI) was 23.3 µM. The GI50 (HL-60(TB); read-out: pGI50 (converted)) was 3.39 µM, the CC50 (HL-60(TB); [6]) was > 100 µM and the TGI (HL-60(TB); read-out: pTGI (converted)) was 23.4 µM. The Activity (CCRF-CEM [2]) was 47.94%, the Activity (K562) was 24.28% and the Activity (786-0) was 100.71%. The GI50 (EKVX; read-out: GI50) was 5.57 µM, the CC50 (EKVX; [5]) was > 100 µM and the TGI (EKVX; read-out: TGI) was > 100 µM. The GI50 (EKVX; read-out: pGI50 (converted)) was 56.2 µM, the CC50 (EKVX; [6]) was > 100 µM and the TGI (EKVX; read-out: pTGI) was > 100 µM. The GI50 (CCRF-CEM [3]; read-out: GI50) was 3.75 µM, the CC50 (CCRF-CEM [3]; [5]) was > 100 µM and the TGI (CCRF-CEM [3]; read-out: TGI) was > 100 µM. The GI50 (CCRF-CEM [3]; read-out: pGI50 (converted)) was 3.72 µM, the CC50 (CCRF-CEM [3]; [6]) was > 100 µM and the TGI (CCRF-CEM [3]; read-out: pTGI) was > 100 µM. For the same compound, the Activity (NCI/ADR-RES) was 10.1% and the Activity (NCI-H226 [4]) was 107.94%.
